Measurements as given in publication PMC7856085 (Archives of biochemistry and biophysics, 2020).

Assays:
[1] = molecular target: GSALDH activity of SmPutA (Sinorhizobium meliloti, UniProt F7X6I3); assay: GSALDH activity measurements; assay type: biochemical; details: for Ki / α: P5C variable substrate
SmPutA = assay: Fluorescence-based thermal shift assay; assay type: binding, Sinorhizobium meliloti; details: compound at 62.5 mM; ligand-free SmPutA T1/2 40.2 °C
mammalian GSALDH = details: competitive with P5C; cited from earlier work
[2] = system: GSALDH active site of SmPutA; assay: Co-crystallization / electron density in the GSALDH active site; parameters: species or system Sinorhizobium meliloti; details: co-crystallization at 50 mM
Outline: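 Recombinant SmPutA (expressed in E. coli) at 6 mg/mL in 50 mM Tris pH 8.0, 50 mM NaCl, 5% glycerol, 0.5 mM TCEP. Sitting-drop co-crystallization at 13 °C against 19% PEG-3350, 0.2 M ammonium sulfate, 0.1 M MgCl2, 0.1 M HEPES pH 8.0, 0.1 M sodium formate. Ligand at 50 mM, with or without 10 mM NAD+. Cryoprotected with added 15% PEG-200. Ligand density checked with polder omit maps.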

[3] = Competitive model, NAD+ fixed at 0.2 mM
[4] = Uncompetitive model, NAD+ fixed at 0.2 mM
[5] = Mixed model, NAD+ fixed at 0.2 mM

| Structure (SMILES) | Ki [1, 3] [mM] | Ki [1, 5] [mM] | α [1, 5] | ΔT1/2 (increase of midpoint of stability curve) (SmPutA) [°C] | also measured |
| --- | --- | --- | --- | --- | --- |
| O=C(O)[C@H]1CCCN1 [D-Pro, D-proline] | 1.5 ± 0.5 | – | – | – | Ki [1, 4]: 4.5 ± 0.2 mM |
| O=C(O)[C@H]1C[C@H](O)CN1 [THDP, trans-4-hydroxy-D-proline] | 4.5 ± 0.5 | 10 | 1.6 ± 0.4 | 5.6 | – |
| O=C(O)[C@@H]1C[C@@H](O)CN1 [THLP, trans-4-hydroxy-L-proline] | 7 | 27 | 0.6 ± 0.1 | 2.9 | – |
| O=C(O)C1CCC=N1 [L-P5C, Δ^1-pyrroline-5-carboxylate] | – | – | – | – | Km ([1]; substrate of GSALDH activity of SmPutA, NAD+ fixed at 0.2 mM): 300 ± 100 µM |
| O=C(O)[C@@H]1CCCN1 [L-Pro, L-proline] | 11 | – | – | – | Ki [1, 4]: 19 mM; Ki (mammalian GSALDH): 3 mM |
| O=C(O)[C@@H]1C[C@H](O)CN1 [CHLP, cis-4-hydroxy-L-proline] | – | – | – | 2.1 | Inhibition of the GSALDH activity of SmPutA ([1]; fit to competitive model, L-P5C variable substrate, NAD+ fixed): does not inhibit; Binding to GSALDH site (electron density) [2]: does not bind GSALDH |
| O=C(O)[C@H]1C[C@@H](O)CN1 [CHDP, cis-4-hydroxy-D-proline] | 8 | 25 | 0.9 ± 0.5 | 4.0 | – |
